Experimental data from ChEMBL document CHEMBL1148584, “Effect of polyamine homologation on the transport and biological properties of heterocyclic amidines” (J Med Chem, 2006).
Each block holds one molecule with its values, some of them ahead of it.

Assays:
[1] = target: Phosphodiesterase 1 (Bos taurus, UniProt Q01061+P14100); experiment: Inhibition of bovine calmodulin-activated cAMP dependent phosphodiesterase; assay type: protein assay
Method in brief: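 Crude bovine heart PDE preparation containing calmodulin and Ca²⁺ (0.2 milliunit). Incubated 20 min at 37 °C with 0.1 mM [8-³H]cAMP and graded drug concentrations in 30 mM Tris-HCl, 3 mM MgSO₄, 0.6 mM AMP. Stopped with ZnSO₄; Ba(OH)₂ precipitated AMP with BaSO₄; supernatant radioactivity counted. IC50 is the concentration giving 50% inhibition.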

[2] = test system: L1210; experiment: Intracellular level of conjugate in L1210 cells in the presence of DFMO at 10 uM; assay type: functional, cell-based; conditions: Mus musculus
Method in brief: (§1)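 L1210 cells in RPMI 1640/10% FCS with 2 mM aminoguanidine, seeded at 4 × 10⁴ cells/mL. Conjugate, with or without 5 mM DFMO, added at seeding; cells cultured 48 h, washed in cold NaCl, and extracted with 0.2 N HClO₄. Conjugate and free putrescine, spermidine and spermine quantified by ion-pair HPLC (UV 254 nm, fluorescence ex 345/em 455 nm); normalised to protein. Student's t-test, p<0.05.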

[3] = test system: CHO; experiment: Inhibition of cell growth in CHO cells in the presence of DFMO; assay type: functional, cell-based; conditions: Cricetulus griseus
Method in brief: (§2)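 L1210 cells seeded at 5 × 10⁴ cells/mL with conjugate added at seeding; CHO/CHO-MG plated at 2 × 10³ cells/mL with conjugate added after overnight (24 h). 5 mM DFMO added together with conjugate; medium contains 2 mM aminoguanidine. After 48 h, growth read by MTT formazan absorbance at 540 nm. IC50 is 50% growth inhibition; mean of three determinations.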

[4] = test system: CHO; experiment: Cellular uptake in CHO cells at 50 uM; assay type: ADME, cell-based, Cricetulus griseus; conditions: chinese hamster
Method in brief: (§3)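 CHO (RPMI 1640, 10% FCS, 2 mM aminoguanidine) and CHO-MG (plus L-proline) cells seeded at 2 × 10⁵ cells/mL. Conjugate added 24 h after seeding and cells harvested 24 h later, then washed in cold 0.14 M NaCl and sonicated in 0.2 N HClO₄. Supernatant analysed by ion-pair reversed-phase HPLC (n-octanesulfonate), expressed as nmol/mg protein; mean ± SD of three determinations.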

[5] = test system: CHO-MG; experiment: Cellular uptake in CHO-MG cells at 50 uM; assay type: ADME, cell-based, Cricetulus griseus; conditions: chinese hamster; method in brief: as §3
[6] = Selectivity for uptake CHO cell line over CHO-MG cell line at 50 uM; assay type: functional, Cricetulus griseus
Method in brief: (§4)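 Ratio of intracellular conjugate level in CHO over CHO-MG cells. Both lines were exposed to conjugate 24 h after seeding at 2 × 10⁵ cells/mL, for 24 h with 2 mM aminoguanidine in the medium. Levels were measured by ion-pair HPLC of perchloric extracts and normalised to protein (nmol/mg).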

[7] = test system: L1210; experiment: Intracellular level of putrescine in L1210 cells in the absence of DFMO at 10 uM; assay type: functional, cell-based; conditions: Mus musculus; method in brief: as §1
[8] = test system: L1210; experiment: Intracellular level of putrescine in L1210 cells in the presence of DFMO at 10 uM; assay type: functional, cell-based; conditions: Mus musculus; method in brief: as §1
[9] = test system: L1210; experiment: Intracellular level of spermine in L1210 cells in the absence of DFMO at 10 uM; assay type: functional, cell-based; conditions: Mus musculus; method in brief: as §1
[10] = test system: L1210; experiment: Intracellular level of conjugate in L1210 cells in the absence of DFMO at 10 uM; assay type: functional, cell-based; conditions: Mus musculus; method in brief: as §1
[11] = test system: L1210; experiment: Intracellular level of spermine in L1210 cells in the presence of DFMO at 10 uM; assay type: functional, cell-based; conditions: Mus musculus; method in brief: as §1
[12] = test system: L1210; experiment: Inhibition of cell growth in L1210 cells in the presence of DFMO; assay type: functional, cell-based; conditions: Mus musculus; method in brief: as §2
[13] = test system: CHO-MG; experiment: Inhibition of cell growth in CHO-MG cells in the presence of DFMO; assay type: functional, cell-based; conditions: Cricetulus griseus; method in brief: as §2
[14] = test system: L1210; experiment: Intracellular level of spermidine in L1210 cells in the absence of DFMO at 10 uM; assay type: functional, cell-based; conditions: Mus musculus; method in brief: as §1
[15] = test system: L1210; experiment: Intracellular level of spermidine in L1210 cells in the presence of DFMO at 10 uM; assay type: functional, cell-based; conditions: Mus musculus; method in brief: as §1
[16] = test system: L1210; experiment: Intracellular level of conjugate in L1210 cells in the presence of DFMO at 25 uM; assay type: functional, cell-based; conditions: Mus musculus; method in brief: as §1
[17] = test system: L1210; experiment: Intracellular level of putrescine in L1210 cells in the absence of DFMO at 25 uM; assay type: functional, cell-based; conditions: Mus musculus; method in brief: as §1
[18] = test system: L1210; experiment: Intracellular level of spermidine in L1210 cells in the presence of DFMO at 25 uM; assay type: functional, cell-based; conditions: Mus musculus; method in brief: as §1
[19] = test system: L1210; experiment: Intracellular level of spermine in L1210 cells in the absence of DFMO at 25 uM; assay type: functional, cell-based; conditions: Mus musculus; method in brief: as §1
[20] = test system: L1210; experiment: Intracellular level of spermine in L1210 cells in the presence of DFMO at 25 uM; assay type: functional, cell-based; conditions: Mus musculus; method in brief: as §1
[21] = Selectivity for uptake in CHO cell line over CHO-MG cell line at 25 uM; assay type: functional, Cricetulus griseus; method in brief: as §4
[22] = test system: CHO; experiment: Cellular uptake in CHO cells at 25 uM; assay type: ADME, cell-based, Cricetulus griseus; conditions: chinese hamster; method in brief: as §3
[23] = test system: CHO-MG; experiment: Cellular uptake in CHO-MG cells at 25 uM; assay type: ADME, cell-based, Cricetulus griseus; conditions: chinese hamster; method in brief: as §3
[24] = test system: L1210; experiment: Intracellular level of putrescine in L1210 cells in the presence of DFMO at 25 uM; assay type: functional, cell-based; conditions: Mus musculus; method in brief: as §1
[25] = test system: L1210; experiment: Intracellular level of spermidine in L1210 cells in the absence of DFMO at 25 uM; assay type: functional, cell-based; conditions: Mus musculus; method in brief: as §1
[26] = test system: L1210; experiment: Intracellular level of conjugate in L1210 cells in the absence of DFMO at 25 uM; assay type: functional, cell-based; conditions: Mus musculus; method in brief: as §1
[27] = test system: L1210; experiment: Intracellular level of conjugate in L1210 cells in the presence of DFMO at 50 uM; assay type: functional, cell-based; conditions: Mus musculus; method in brief: as §1
[28] = test system: L1210; experiment: Intracellular level of putrescine in L1210 cells in the absence of DFMO at 50 uM; assay type: functional, cell-based; conditions: Mus musculus; method in brief: as §1
[29] = test system: L1210; experiment: Intracellular level of spermidine in L1210 cells in the presence of DFMO at 50 uM; assay type: functional, cell-based; conditions: Mus musculus; method in brief: as §1
[30] = test system: L1210; experiment: Intracellular level of spermine in L1210 cells in the absence of DFMO at 50 uM; assay type: functional, cell-based; conditions: Mus musculus; method in brief: as §1
[31] = test system: L1210; experiment: Intracellular level of putrescine in L1210 cells in the presence of DFMO at 50 uM; assay type: functional, cell-based; conditions: Mus musculus; method in brief: as §1
[32] = test system: L1210; experiment: Intracellular level of spermidine in L1210 cells in the absence of DFMO at 50 uM; assay type: functional, cell-based; conditions: Mus musculus; method in brief: as §1
[33] = test system: L1210; experiment: Intracellular level of spermine in L1210 cells in the presence of DFMO at 50 uM; assay type: functional, cell-based; conditions: Mus musculus; method in brief: as §1
[34] = test system: L1210; experiment: Intracellular level of conjugate in L1210 cells in the absence of DFMO at 50 uM; assay type: functional, cell-based; conditions: Mus musculus; method in brief: as §1
[35] = test system: CHO; experiment: Cellular uptake in CHO cells at 10 uM; assay type: ADME, cell-based, Cricetulus griseus; conditions: chinese hamster; method in brief: as §3
[36] = test system: CHO-MG; experiment: Cellular uptake in CHO-MG cells at 10 uM; assay type: ADME, cell-based, Cricetulus griseus; conditions: chinese hamster; method in brief: as §3
[37] = test system: CHO-MG; experiment: Selectivity for uptake in CHO cell line over CHO-MG cell line at 10 uM; assay type: functional, cell-based; conditions: Cricetulus griseus; method in brief: as §4

IC50 [1]: > 500 µM
SMILES: CN(c1ccccc1)C1c2ccccc2N=C(NCCCO)C1(C)C (centres undefined)

Drug uptake [4]: 0.66 nmol/mg | Drug uptake [5]: 0.66 nmol/mg | IC50 [12]: 1 µM | IC50 [1]: 19 µM
SMILES: CC1C[C@]2(C)C(NCCCNCCCCNCCCN)=Nc3ccccc3[C@@H]2N(C)c2ccccc21 (some centres undefined)
Drug uptake [2]: 1.5 nmol/mg | IC50 [3]: 9.1 µM | Selectivity ratio [6]: 1 | Drug uptake [7]: 1.5 nmol/mg | Drug uptake [8]: 0.04 nmol/mg | Drug uptake [9]: 9.7 nmol/mg | Drug uptake [10]: 0.59 nmol/mg | Drug uptake [11]: 5.8 nmol/mg | IC50 [13]: 27 µM | Drug uptake [14]: 18 nmol/mg | Drug uptake [15]: 0.49 nmol/mg

IC50 [1]: > 500 µM
SMILES: NCCCNCCCCNCCCN [SPERMINE]
IC50 [13]: > 100 µM

IC50 [1]: 30 µM | Drug uptake [22]: 2.9 nmol/mg | Drug uptake [23]: 3.1 nmol/mg
SMILES: CN(c1ccccc1)C1c2ccccc2N=C(NCCCNCCCCN)C1(C)C (centres undefined)
Drug uptake [16]: 0.66 nmol/mg | Drug uptake [17]: 0.65 nmol/mg | Drug uptake [18]: 1.4 nmol/mg | Drug uptake [19]: 10 nmol/mg | Drug uptake [20]: 10 nmol/mg | Selectivity ratio [21]: 1 | IC50 [13]: > 100 µM | Drug uptake [24]: 0.12 nmol/mg | Drug uptake [25]: 21 nmol/mg | Drug uptake [26]: 0.64 nmol/mg

Drug uptake [4]: 5.3 nmol/mg | Drug uptake [5]: 5.9 nmol/mg | IC50 [1]: 373 µM
SMILES: CNc1ccc(C2c3ccccc3N=C(NCCCCN)C2(C)C)cc1 (centres undefined)
Drug uptake [27]: 0.33 nmol/mg | Selectivity ratio [6]: 0.9 | Drug uptake [28]: 1.9 nmol/mg | Drug uptake [29]: 1.8 nmol/mg | Drug uptake [30]: 8.6 nmol/mg | Drug uptake [31]: 1 nmol/mg | Drug uptake [32]: 20 nmol/mg | Drug uptake [33]: 6.6 nmol/mg | Drug uptake [34]: 0.6 nmol/mg

IC50 [12]: 3.1 µM | IC50 [1]: 23 µM | Drug uptake [22]: 0.72 nmol/mg | Drug uptake [23]: 0.81 nmol/mg
SMILES: CNc1ccc(C2c3ccccc3N=C(NCCCNCCCCNCCCN)C2(C)C)cc1 (centres undefined)
Drug uptake [2]: 0.74 nmol/mg | IC50 [3]: 11 µM | Drug uptake [7]: 1.1 nmol/mg | Drug uptake [8]: 0.07 nmol/mg | Drug uptake [9]: 9.4 nmol/mg | Drug uptake [10]: 0.54 nmol/mg | Drug uptake [11]: 7.8 nmol/mg | Selectivity ratio [21]: 0.9 | IC50 [13]: 23 µM | Drug uptake [14]: 17 nmol/mg | Drug uptake [15]: 0.66 nmol/mg

Drug uptake [4]: 1.2 nmol/mg | Drug uptake [5]: 1.7 nmol/mg | IC50 [1]: 64 µM
SMILES: CNc1ccc(C2c3ccccc3N=C(NCCCNCCCCN)C2(C)C)cc1 (centres undefined)
Drug uptake [27]: 0.62 nmol/mg | Selectivity ratio [6]: 0.7 | Drug uptake [28]: 1.1 nmol/mg | Drug uptake [29]: 2.4 nmol/mg | Drug uptake [30]: 9.2 nmol/mg | Drug uptake [31]: 0.08 nmol/mg | Drug uptake [32]: 15 nmol/mg | Drug uptake [33]: 8 nmol/mg | Drug uptake [34]: 0.77 nmol/mg

IC50 [1]: > 500 µM
SMILES: NCCCCNCCCN [SPERMIDINE]
IC50 [13]: > 100 µM

Drug uptake [35]: 13 nmol/mg | Drug uptake [36]: 12 nmol/mg | IC50 [12]: 33 µM | IC50 [1]: 51 µM
SMILES: CN(c1ccccc1)C1c2ccccc2N=C(NCCCCN)C1(C)C (centres undefined)
IC50 [3]: > 100 µM | Ratio [37]: 1.1 | IC50 [13]: 13 µM
